From ChEMBL document CHEMBL1765020, “Synthesis and structure-affinity relationships of novel dibenzylideneacetone derivatives as probes for β-amyloid plaques” (J Med Chem, 2011) come the findings set out here.

This experiment is described as follows: Displacement of [125I]IMPY from amyloid beta (1 to 42) aggregate after 2 hrs by gamma counting. The procedure, abridged:
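Competition binding in 1 mL PBS (0.2 M, pH 7.4). Aggregated Aβ1-42 fibrils (60 nM final) with [125I]IMPY and inhibitor at 10^-5 to 10^-10 M, added in ethanol. Nonspecific binding was defined with 1 μM IMPY. Incubated 2 h at 37 °C with shaking, then vacuum-filtered through glass fibre filters and the bound fraction gamma-counted. IC50 was converted to Ki by Cheng-Prusoff; triplicate, mean ± SD.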
(In a radioligand displacement assay an active substance lowers the binding of a labelled ligand.)

Molecules are shown by their SMILES.

Turning to `CN(C)c1ccc(/C=C/C(=O)/C=C/c2cccc(I)c2)cc1`, the Ki was 5.5 nM. `CN(C)c1ccc(/C=C/C(=O)/C=C/c2ccc(F)cc2)cc1` gave a Ki of 3.7 nM.

For orientation: Ki means a measure of affinity in units of concentration, obtained from inhibition or displacement. Lower therefore signals a stronger hold on the target.
